Assay results taken from ChEMBL document CHEMBL1123436, “Comparative toxicities and analgesic activities of three monomethylated analogues of acetaminophen” (J Med Chem, 1986).
Values joined by “and” are separate entries in the source; they are usually repeats but may differ in a detail not shown here. Identical values can stand only once.

Key:
Mus musculus [1] = experiment: Time course of Distribution of Radioactivity in Mice feces after 3 mmol/kg dose of the Compound after 1 hr; assay type: ADME, organism-based; settings: in vivo
Summary of the method: (§1)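 Groups of 12 mice given [acetyl-14C]-labelled drug ip, 3 mmol/kg (0.45 mCi/mmol), housed individually with urine/feces separation. Four killed at each of 1, 3 and 24 h by exsanguination. Tissues (~100 mg) digested in Soluene 350; blood digested and peroxide-bleached; feces freeze-dried, rehydrated, digested and bleached. Scintillation counting; nmol equiv/mg tissue or per mL blood/urine, means ± SE (N = 4).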

Mus musculus [2] = experiment: (§2) Hepatotoxicity in Swiss-Webster Mice Caused by compound at 500 mg/kg (i.p.) dose; assay type: functional, organism-based; parameters: dose 500 mg/kg
Summary of the method: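 Male Swiss-Webster mice (20 g), groups of 10, dosed ip in saline; some groups pretreated with phenobarbital (80 mg/kg ip at 72, 60, 48, 24 h), cobaltous chloride (30 mg/kg ip at 48, 36, 24, 12 h) or neat piperonyl butoxide (1360 mg/kg ip, 30 min before). Survivors killed at 24 h; plasma ALT measured, liver H&E sections scored for necrosis; means ± SE.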

Mus musculus [3] = experiment: Time course of Distribution of Radioactivity in Mice intestine after 3 mmol/kg dose of the Compound after 1 h; assay type: ADME, organism-based; settings: in vivo; summary of the method: as §1
Mus musculus [4] = experiment: Time course of Distribution of Radioactivity in Mice lungs/heart after 3 mmol/kg dose of the Compound after 1 h; assay type: ADME, organism-based, Lung; settings: in vivo; summary of the method: as §1
Mus musculus [5] = experiment: Urinary Metabolic (N-methylacetaminophen) profile in the mouse 24 hr after dose of 3 mmol/kg of the compound; assay type: ADME, organism-based, Urine; settings: in vivo
Mus musculus [6] = experiment: Time course of Distribution of Radioactivity in Mice Liver after 3 mmol/kg dose of the Compound after 3 h; assay type: ADME, organism-based; settings: in vivo; summary of the method: as §1
Mus musculus [7] = species on record: Mus musculus; experiment: Analgesic activity determined in mice using the Bradykinin-induced Writhing test; assay type: organism-based
Summary of the method: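 Male CD1 mice (15–20 g), test drug given orally 15 min before bradykinin ip (4 μg in 0.2 mL sterile water), then a second bradykinin injection (0.2 μg/0.1 mL) 15 min later. Writhing was scored over the next 10 min, with control groups of 10 mice. ED50 was derived by log-probit analysis from at least five doses, with 95% limits.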

Mus musculus [8] = experiment: Time course of Distribution of Radioactivity in Mice spleen after 3 mmol/kg dose of the Compound after 24 h; assay type: ADME, organism-based; settings: in vivo; summary of the method: as §1
Mus musculus [9] = experiment: Time course of Distribution of Radioactivity in Mice Liver after 3 mmol/kg dose of the Compound after 1 h; assay type: ADME, organism-based; settings: in vivo; summary of the method: as §1
Mus musculus [10] = experiment: Time course of Distribution of Radioactivity in Mice feces after 3 mmol/kg dose of the Compound after 3 h; assay type: ADME, organism-based; settings: in vivo; summary of the method: as §1
Mus musculus [11] = experiment: Urinary Metabolic (3-methoxy-N-methylacetaminophen) profile in the mouse 24 hr after dose of 3 mmol/kg of the compound; assay type: ADME, organism-based, Urine; settings: in vivo
Mus musculus [12] = experiment: Time course of Distribution of Radioactivity in Mice spleen after 3 mmol/kg dose of the Compound after 3 h; assay type: ADME, organism-based; settings: in vivo; summary of the method: as §1
Mus musculus [13] = experiment: Urinary Metabolic (3-hydroxy-N-methylacetaminophen) profile in the mouse 24 hr after dose of 3 mmol/kg of the compound; assay type: ADME, organism-based, Urine; settings: in vivo
Mus musculus [14] = experiment: Time course of Distribution of Radioactivity in Mice Urine after 3 mmol/kg dose of the Compound after 24 h; assay type: ADME, organism-based; settings: in vivo; summary of the method: as §1
Mus musculus [15] = experiment: Time course of Distribution of Radioactivity in Mice brain after 3 mmol/kg dose of the Compound after 24 h; assay type: ADME, organism-based; settings: in vivo; summary of the method: as §1
Mus musculus [16] = experiment: Time course of Distribution of Radioactivity in Mice stomach after 3 mmol/kg dose of the Compound after 3 h; assay type: ADME, organism-based; settings: in vivo; summary of the method: as §1
Mus musculus [17] = experiment: Time course of Distribution of Radioactivity in Mice kidney after 3 mmol/kg dose of the Compound after 1 h; assay type: ADME, organism-based; settings: in vivo; summary of the method: as §1
Mus musculus [18] = experiment: Time course of Distribution of Radioactivity in Mice lungs/heart after 3 mmol/kg dose of the Compound after 3 h; assay type: ADME, organism-based, Lung; settings: in vivo; summary of the method: as §1
Mus musculus [19] = experiment: Time course of Distribution of Radioactivity in Mice blood after 3 mmol/kg dose of the Compound after 1 h; assay type: ADME, organism-based; settings: in vivo; summary of the method: as §1
Mus musculus [20] = experiment: Time course of Distribution of Radioactivity in Mice intestine after 3 mmol/kg dose of the Compound after 3 h; assay type: ADME, organism-based; settings: in vivo; summary of the method: as §1
Mus musculus [21] = experiment: Time course of Distribution of Radioactivity in Mice kidney after 3 mmol/kg dose of the Compound after 24 h; assay type: ADME, organism-based; settings: in vivo; summary of the method: as §1
Mus musculus [22] = experiment: Time course of Distribution of Radioactivity in Mice brain after 3 mmol/kg dose of the Compound after 1 h; assay type: ADME, organism-based; settings: in vivo; summary of the method: as §1
Mus musculus [23] = experiment: Urinary Metabolic (Acetaminophen) profile in the mouse 24 h after dose of 3 mmol/kg of the compound; assay type: ADME, organism-based, Urine; settings: in vivo
Mus musculus [24] = experiment: Time course of Distribution of Radioactivity in Mice intestine after 3 mmol/kg dose of the Compound after 24 h; assay type: ADME, organism-based; settings: in vivo; summary of the method: as §1
Mus musculus [25] = experiment: Time course of Distribution of Radioactivity in Mice spleen after 3 mmol/kg dose of the Compound after 1 h; assay type: ADME, organism-based; settings: in vivo; summary of the method: as §1
Mus musculus [26] = experiment: Time course of Distribution of Radioactivity in Mice brain after 3 mmol/kg dose of the Compound after 3 h; assay type: ADME, organism-based; settings: in vivo; summary of the method: as §1
Mus musculus [27] = experiment: Time course of Distribution of Radioactivity in Mice blood after 3 mmol/kg dose of the Compound after 3 h; assay type: ADME, organism-based; settings: in vivo; summary of the method: as §1
Mus musculus [28] = experiment: Hepatotoxicity in Swiss-Webster Mice Caused by compound at 1000 mg/kg (i.p.) dose; 5/10; settings: route intraperitoneal
Mus musculus [29] = experiment: Time course of Distribution of Radioactivity in Mice Liver after 3 mmol/kg dose of the Compound after 24 h; assay type: ADME, organism-based; settings: in vivo; summary of the method: as §1
Mus musculus [30] = experiment: as §2; assay type: functional; settings: route intraperitoneal
Summary of the method: (§3)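 Male Swiss-Webster mice (20 g), groups of 10, were given a single ip dose of drug in saline with no pretreatment. Survivors were decapitated at 24 h and counted. Plasma ALT was measured, and liver sections (formalin-fixed, paraffin, H&E) were scored for necrosis severity in survivors. Values are means ± SE.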

Mus musculus [31] = experiment: Time course of Distribution of Radioactivity in Mice Urine after 3 mmol/kg dose of the Compound after 1 h; assay type: ADME, organism-based; settings: in vivo; summary of the method: as §1
Mus musculus [32] = experiment: Time course of Distribution of Radioactivity in Mice stomach after 3 mmol/kg dose of the Compound after 24 h; assay type: ADME, organism-based; settings: in vivo; summary of the method: as §1
Mus musculus [33] = experiment: Time course of Distribution of Radioactivity in Mice feces after 3 mmol/kg dose of the Compound after 24 h; assay type: ADME, organism-based; settings: in vivo; summary of the method: as §1
Mus musculus [34] = experiment: Time course of Distribution of Radioactivity in Mice Urine after 3 mmol/kg dose of the Compound after 3 h; assay type: ADME, organism-based; settings: in vivo; summary of the method: as §1
Mus musculus [35] = experiment: Time course of Distribution of Radioactivity in Mice blood after 3 mmol/kg dose of the Compound after 24 h; assay type: ADME, organism-based; settings: in vivo; summary of the method: as §1
Mus musculus [36] = experiment: Time course of Distribution of Radioactivity in Mice stomach after 3 mmol/kg dose of the Compound after 1 h; assay type: ADME, organism-based; settings: in vivo; summary of the method: as §1
Mus musculus [37] = experiment: Time course of Distribution of Radioactivity in Mice lungs/heart after 3 mmol/kg dose of the Compound after 24 h; assay type: ADME, organism-based, Lung; settings: in vivo; summary of the method: as §1
Mus musculus [38] = experiment: Time course of Distribution of Radioactivity in Mice kidney after 3 mmol/kg dose of the Compound after 3 h; assay type: ADME, organism-based; settings: in vivo; summary of the method: as §1
Mus musculus [39] = experiment: Hepatotoxicity in Swiss-Webster Mice Caused by compound at 500 mg/kg (i.p.) dose; 9/10; assay type: functional; settings: route intraperitoneal; summary of the method: as §3

CC(=O)N(C)c1ccc(O)cc1 was tested, and the Radioactivity (Mus musculus [1]) was 0.03 nM equiv mg-1, the Plasma ALT at 24 h (Mus musculus [2]) was 27 mU ml-1 and 32 mU ml-1 and the Radioactivity (Mus musculus [3]) was 2.17 nM equiv (mg of tissue)-1. For the same compound, the Radioactivity (Mus musculus [4]) was 1.78 nM equiv (mg of tissue)-1, the Administered dose (Mus musculus [5]) was 78.9% and the Radioactivity (Mus musculus [6]) was 0.6 nM equiv (mg of tissue)-1. The ED50 (Mus musculus [7]) was > 200 mg/kg, the Radioactivity (Mus musculus [8]) was 0.03 nM equiv (mg of tissue)-1 and the Radioactivity (Mus musculus [9]) was 3.16 nM equiv (mg of tissue)-1. For the same compound, the Radioactivity (Mus musculus [10]) was 3.17 nM equiv mg-1, the Administered dose (Mus musculus [11]) was 13.7% and the Radioactivity (Mus musculus [12]) was 0.13 nM equiv (mg of tissue)-1. The Administered dose (Mus musculus [13]) was 0.6%, the Radioactivity (Mus musculus [14]) was 6978 nM equiv (ml of urine)-1 and the Radioactivity (Mus musculus [15]) was 0.01 nM equiv (mg of tissue)-1. For the same compound, the Radioactivity (Mus musculus [16]) was 0.87 nM equiv (mg of tissue)-1, the Radioactivity (Mus musculus [17]) was 3.73 nM equiv (mg of tissue)-1 and the Radioactivity (Mus musculus [18]) was 0.13 nM equiv (mg of tissue)-1. The Radioactivity (Mus musculus [19]) was 1855 nM equiv (ml of blood)-1, the Radioactivity (Mus musculus [20]) was 1.52 nM equiv (mg of tissue)-1 and the Radioactivity (Mus musculus [21]) was 0.05 nM equiv (mg of tissue)-1. The Radioactivity (Mus musculus [22]) was 1.03 nM equiv (mg of tissue)-1, the Administered dose (Mus musculus [23]) was 1.9% and the Radioactivity (Mus musculus [24]) was 0.61 nM equiv (mg of tissue)-1. For the same compound, the Radioactivity (Mus musculus [25]) was 1.58 nM equiv (mg of tissue)-1, the Radioactivity (Mus musculus [26]) was 0.05 nM equiv (mg of tissue)-1 and the Radioactivity (Mus musculus [27]) was 501 nM equiv (ml of blood)-1. For the same compound, the “Survivors at 24 h” value (Mus musculus [28]) was 5, the Radioactivity (Mus musculus [29]) was 0.05 nM equiv (mg of tissue)-1 and the “Hepatic necrosis in survivors” value (Mus musculus [30]) was 0. For the same compound, the Radioactivity (Mus musculus [31]) was 7.67 nM equiv (ml of urine)-1, the Radioactivity (Mus musculus [32]) was 0.08 nM equiv (mg of tissue)-1 and the Radioactivity (Mus musculus [33]) was 74.5 nM equiv mg-1. The Radioactivity (Mus musculus [34]) was 3200 nM equiv (ml of urine)-1, the Radioactivity (Mus musculus [35]) was 14.6 nM equiv (ml of blood)-1 and the Radioactivity (Mus musculus [36]) was 0.21 nM equiv (mg of tissue)-1. The Radioactivity (Mus musculus [37]) was 0.03 nM equiv (mg of tissue)-1, the Radioactivity (Mus musculus [38]) was 0.49 nM equiv (mg of tissue)-1 and the “Survivors at 24 h” value (Mus musculus [39]) was 9.
